Screening results as filed in PubChem BioAssay.
NR1D1 modulator: modulators of Rev-erb alpha DNA binding, primary screen, biochemical, FITC-DNA, fluorescence polarization, uHTS | Nuclear receptor subfamily 1 group D member 1 (Homo sapiens), P20393 | Rev-erbα–FITC-DNA binding, 90 min | activity, % at 10 µM | 0.79% of 370,000 active | AID 1259318, 2017;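 active means activity above about 14%, limit read from the data; passing the limit was not always enough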
Target sequence (P20393 whole entry, looked up): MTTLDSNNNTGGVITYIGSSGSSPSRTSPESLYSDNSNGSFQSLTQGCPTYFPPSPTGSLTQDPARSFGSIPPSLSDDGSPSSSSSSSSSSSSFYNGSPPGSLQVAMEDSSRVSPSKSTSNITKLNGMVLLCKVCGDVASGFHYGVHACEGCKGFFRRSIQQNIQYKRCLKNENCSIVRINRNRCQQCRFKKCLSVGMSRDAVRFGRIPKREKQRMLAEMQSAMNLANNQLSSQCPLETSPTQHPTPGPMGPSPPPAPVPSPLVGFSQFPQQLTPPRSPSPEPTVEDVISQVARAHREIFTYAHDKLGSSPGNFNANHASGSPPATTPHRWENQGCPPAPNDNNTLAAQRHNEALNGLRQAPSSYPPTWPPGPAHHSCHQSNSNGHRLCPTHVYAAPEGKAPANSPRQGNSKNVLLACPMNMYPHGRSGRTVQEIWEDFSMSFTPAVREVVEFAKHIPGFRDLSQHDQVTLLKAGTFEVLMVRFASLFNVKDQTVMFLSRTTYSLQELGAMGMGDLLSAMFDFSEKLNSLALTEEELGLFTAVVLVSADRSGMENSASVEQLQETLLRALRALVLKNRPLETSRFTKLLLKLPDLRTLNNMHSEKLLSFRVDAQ
T cruzi inh: inhibitors of intracellular T. cruzi growth, primary screen, luminescence, NIH3T3 host cells. T. cruzi beta-gal in NIH3T3, 90 h. inhibition, % (concentration not given with the values). 1.4% of 300,000 active. AID 1885, 2009;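 active means mean inhibition across valid replicates above about 55%, limit read from the data; inconclusive means mean below that limit but half or more replicates reach it; inactive means mean below it, under half of replicates reach it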;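 further: signal also drops with host cell toxicity which is not excluded here; higher percent means less beta-gal luminescence so fewer parasites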
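Assay system: NIH/3T3 host cells with β-galactosidase reporter T. cruzi; input: 5,000 host fibroblasts per well; compound: single 50 nL compound addition per well in DMSO; timing: ≥90 h infection period, 3 h prior cell attachment; measured by: GalScreen β-gal luminescence, detergent lysis, 60 min; evaluation: percent inhibition of parasite-derived β-gal signal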
PG9 Ab binder: binders of HIV-1 gp120 antibody PG9, primary screen, biochemical, TR-FRET | HIV-1 gp120 / PG9 antibody interaction | TR-FRET gp120-PG9 antibody binding | inhibition, % at 6.7 µM | 0.43% of 360,000 active | AID 624416, 2012; in the data active means inhibition above about 8.5%
TAG inh: inhibitors of triacylglycerol accumulation, primary screen, cell-based, uHTS, fluorescence, H9c2; H9c2 cells, Nile Red lipid (TAG) fluorescence; cells loaded with 200 µM oleic acid; inhibition, % at 12.5 µM; 0.66% of 230,000 active; AID 651582, 2012;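 active means pattern-corrected inhibition of lipid staining of at least 50% with the nuclear-stain viability signal not falling by more than 50%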
beta cell repl: inducers of MIN6 beta-cell proliferation, primary screen, ATP luminescence, uHTS; MIN6 cells proliferation, ATPlite luminescence, 48 h; cells starved in 0.2% serum; 100% = growth in 10% serum; proliferation, % at 10 µM; 0.29% of 330,000 active; AID 2380, 2010;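 active means compounds whose signal lies at least 3.5 SD above the mean of all wells on their plate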
iPSC survival up: enhancers of single-cell hiPSC survival, primary screen, ATPlite luminescence | survival enhancement, % at 20 µM | 0.044% of 360,000 active | AID 602274, 2012 | 100% = ROCK inhibitor wells, 0% = DMSO; in the data active means survival enhancement above about 18%;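 further: cells exposed to compounds for 16 hours before the ATP read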
Large screens that a line does not name were inactive. Rows were chosen to be rich in hits. Some 2.9% of all compounds tested hit in one or more screens of this group.

COc1ccc(OCCCn2cc(/C=C3/C(=N)N4C=C(C)SC4=NC3=O)c3ccccc32)cc1	none
CCc1ccc(-c2ccc(SCc3ccccn3)nn2)cc1	none
CCCC(=O)NC(c1ccccc1)c1ccc2cccnc2c1O (centres undefined)	T cruzi inh 58
Cc1ccc(/C(N)=N/OC(=O)N2CCOCC2)cc1	T cruzi inh 55 (no result: TAG inh)
Cc1cc(C)cc(-n2c(C)cc(C=C(C#N)C#N)c2C)c1	PG9 Ab binder 28
CN(C)CCNC(=O)COc1cccc2c1OC(C)(C)C2	none
Cc1ccc2c(CN3CCN(Cc4ccccc4)CC3)cc(=O)oc2c1	T cruzi inh 58.5 (no result: TAG inh)
O=c1oc2ccccc2cc1-c1nc(-c2ccccc2)no1	none (no result: NR1D1 modulator, PG9 Ab binder)
Cc1ccc(N(Cc2ccc([N+](=O)[O-])cc2)C(=O)c2ccco2)cc1	none (no result: NR1D1 modulator)
CCOc1ccc(C(=O)NC2CCCCCCC2)cc1	none
COc1ccc(-c2nnc(NC(=O)c3ccc(S(=O)(=O)N4COCC4(C)C)cc3)o2)cc1	T cruzi inh 62.2
CCOc1ccc2nc(NCCNC(=O)Nc3ccccc3)c(C#N)cc2c1	none (no result: beta cell repl)
CCc1ccc(C(=O)Cn2ncc(Cl)c(Cl)c2=O)cc1	T cruzi inh 60
O=C(Nc1ccccc1Cc1ccccc1)c1ccncc1	T cruzi inh 59
O=c1c2ccccc2ncn1-c1ccc([N+](=O)[O-])cc1[N+](=O)[O-]	T cruzi inh 63.1 (no result: TAG inh)
CC(Sc1nc2scc(-c3ccccc3)c2c(=O)[nH]1)C(=O)NC(N)=O (centres undefined)	none
N/C(CSc1nc(-c2ccccc2)c(-c2ccccc2)o1)=N\O	none
O=C(O)CCC(=O)NCC1OCCc2ccccc21 (centres undefined)	none (no result: TAG inh)
Cc1cc(C(=O)NCC23CC4CC(CC(C4)C2)C3)c(C)o1	T cruzi inh 61 (no result: NR1D1 modulator, PG9 Ab binder, TAG inh, iPSC survival up)
COc1ccccc1N1C(=O)c2cccc3c(C(=O)O)ccc(c23)C1=O	none (no result: TAG inh)
CS(=O)(=O)Nc1ccc2c3c(cccc13)CC2	iPSC survival up 19.9
Cc1cc(OCCCCn2ccnc2)cc(C)c1Cl	T cruzi inh 69
CC1CN(CCOCCSc2ccc(Cl)cc2)CC(C)O1 (centres undefined)	T cruzi inh 62
CC(NC(=S)NC1CCCCC1)C(c1cccs1)N1CCOCC1 (centres undefined)	none
Cc1cc(Nc2cccc([N+](=O)[O-])c2)cc(=O)n1-c1cccc([N+](=O)[O-])c1	none (no result: T cruzi inh, TAG inh, beta cell repl, iPSC survival up)
COc1ccc([C@H]2C[C@H](O)[C@@H](n3cc(COC(=O)c4ccccc4)nn3)CN2C(=O)C2CCCCC2)cc1	none (no result: T cruzi inh, beta cell repl)
O=C(c1ccc(F)cc1)C(CN1CCOCC1)c1ccccc1 (centres undefined)	T cruzi inh 58 (no result: TAG inh)
CC1CCN(c2nc3ccccc3nc2C(C#N)C(=O)OC2CCCCC2)CC1 (centres undefined)	none (no result: NR1D1 modulator, PG9 Ab binder, TAG inh)
CN1CCN(c2cc(-c3cc(O)c4ncccc4c3)ccn2)CC1	TAG inh 76.6 (no result: T cruzi inh)
CC(C)N1CCN(Cc2ccc3c(c2)Cc2ccccc2-3)CC1CCO (centres undefined)	T cruzi inh 58.1 (no result: TAG inh)
COc1ccccc1OCC(=O)Nc1cccc(-c2nnc(-c3ccco3)o2)c1	none
COc1ccccc1C=NN=C(NN=Cc1ccccc1OC)NN=Cc1ccccc1OC	TAG inh 56.5 (no result: T cruzi inh, beta cell repl)
O=C(c1ccccc1)c1ccc2nc(-c3ccc(NC(=O)c4ccccc4Br)cc3)[nH]c2c1	T cruzi inh 60 (no result: TAG inh)
Cc1cc(Cl)cc(C)c1OCCCCn1ccnc1	T cruzi inh inconclusive (no result: TAG inh)
O=C(CSc1cccc[n+]1[O-])CSc1cccc[n+]1[O-]	T cruzi inh 67
C[C@@H](NC(=O)[C@@H]1Cc2ccccc2CN1)C(=O)Nc1ccc2c(c1)OCO2	iPSC survival up 26 (no result: TAG inh)
O=[N+]([O-])c1ccc(N2CCN(S(=O)(=O)c3ccccc3[N+](=O)[O-])CC2)cc1N1CCc2ccccc2C1	beta cell repl 6.0 (no result: TAG inh)
O=C1c2ccccc2C(=O)N1CCCP(=O)(O)CCc1ccccc1	none
Cc1cc(C)n(-c2nc(Nc3ccccc3C)nc(-n3nc(C)cc3C)n2)n1	T cruzi inh 70 (no result: TAG inh, iPSC survival up)
COc1cccc(-c2cc3nc(-c4ccccc4)cc(N4CCC5(CC4)OCCO5)n3n2)c1	T cruzi inh 55 (no result: TAG inh)
Cc1sc(-n2cccc2)c(C(=O)O)c1C	none
CC(C)c1ccc(N(C(=O)c2snc(C(N)=O)c2N)C(C(=O)NCC2CCCO2)c2ccc(N(C)C)cc2)cc1 (centres undefined)	none (no result: TAG inh)
FC(F)(F)c1cccc(NC(=S)N(CCCN2CCCC2)Cc2cccn2Cc2ccc(Cl)cc2)c1	T cruzi inh 71
Cc1ccc2nc(NC(=O)c3ccc(N4C(=O)CCC4=O)cc3)sc2c1	none
COc1cc(C(=O)OCCC(C)C)cc(OC)c1O	none (no result: TAG inh)
COc1cc(CNCCc2ccc(S(N)(=O)=O)cc2)ccc1OCc1ccc(Cl)cc1	T cruzi inh 66 (no result: TAG inh)
O=C(O)COc1c(-c2ccco2)oc2ccccc2c1=O	none
CC1=CC(C)[C@H](/C=N/n2c(=O)[nH]c3c([nH]c4ccc(Br)cc43)c2=O)C(C)C1 (some centres undefined)	T cruzi inh 63.7
COc1cc(OC)cc(C2=NCCN2)c1	none
CN(C)CCC1CCN(c2cc(C#N)c(C#N)cc2[N+](=O)[O-])CC1	T cruzi inh 79
COc1cc(C(=S)N2CCCC2)cc(Cl)c1O	none
CCC(=O)NC(c1ccccc1OC)c1ccc2cccnc2c1O (centres undefined)	T cruzi inh 60 (no result: NR1D1 modulator, PG9 Ab binder, TAG inh)
CC(=O)Nc1sc2c(c1-c1nc3ccccc3s1)CN(C(C)C)CC2	TAG inh 78 (no result: T cruzi inh)
Cc1cc(C)cc(N=c2c([N+](=O)[O-])nn(-c3ccc(Cl)cc3)n2O)c1	T cruzi inh 59
Cc1ccnc(NC(=O)CNC(=O)c2ccc(C)s2)c1	none
Cc1ccc(NC(=O)c2cccs2)cc1NC(=O)c1cccnc1	none
COc1cccc(C2C(C(=O)c3ccco3)=C(O)C(=O)N2CCN(C)C)c1OC (centres undefined)	none
Cc1cccc(-n2nc(C)c3c2NC2=C(C(=O)CCC2)C3c2ccccn2)c1 (centres undefined)	none
Cc1ccc(C=C2C=C(c3ccccc3)OC2=O)cc1	none (no result: T cruzi inh, beta cell repl)
CSc1nc(C)cc(C)c1C#N	none
Cc1cc(NC2CCCC2)n2nc(C)c(-c3ccccc3)c2n1	T cruzi inh 60 (no result: TAG inh)
COc1ccc(C2CCCN2C(=O)Nc2ccc(C)c(C)c2)cc1OC (centres undefined)	none
